The values that follow come from article PMC4390068 (Medicinal chemistry research : an international journal for …, 2014).

The CC50 is the concentration giving 50% cytotoxicity. A higher CC50 goes with lower toxicity to the cells. In general, IC50 refers to the midpoint of a concentration-inhibition curve.

Each structure is given as a SMILES string. “Also recorded” adds a separate entry of the source. Where two headings read alike, the source gives them in different places.

Series [1] is described as follows: Cell viability by resazurin. The conditions noted are these: mouse. In kind it is cell-based.
Series [2] deals with LPS-activated BV-2 microglial cells. The series is described as follows: NO. In kind it is cell-based, murine. The following applies: for IC50: read-out: LPS-NO2 IC50.
In series [3] the test system is iNOS protein expression in LPS-activated BV-2 microglial cells. The series is described as follows: Inducible NOS protein expression by immunohistochemistry. In kind it is cell-based, murine. The following applies: LPS-activated BV-2 cells; 4.4 and 8.9 µM chalcone (1). In outline: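 LPS (E. coli O111:B4, 1 µg/ml, 24 h) activated BV-2 cells at 0.5 × 10^6 cells/ml in phenol-red-free DMEM with 5 % FBS and 3 mM L-glutamine. Test compound came from DMSO stock diluted in HBSS + 5 mM HEPES pH 7.4, with final DMSO <0.5 %. Cells were fixed (4 % paraformaldehyde), permeabilised (0.1 % Triton X-100/PBS) and given rabbit N-terminal anti-iNOS, then Alexa Fluor 488 anti-rabbit (each 2 h, 37 °C), with propidium iodide counterstain and confocal imaging. Dexamethasone 1 µM served as comparator.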

Series [4] concerns LPS-stimulated BV-2 microglia cells. The series is described as follows: Inflammatory cytokines Multi-Analyte ELISArray MEM-004A. The following applies: LPS-activated BV-2 cells, 24 h supernatant. The class given is cell-based, murine. The essentials: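 BV-2 cells were activated with E. coli O111:B4 LPS (1 µg/ml) plus test compound (final DMSO <0.5 %). Supernatants taken at 24 h were stored at −20 °C, then incubated with capture antibodies and mixed antigen standards (2 h, RT), biotinylated detection antibodies (1 h, RT), avidin–HRP (30 min) and development reagent. Absorbance was read at 450 nm, corrected at 570 nm. Results are % of LPS controls, mean ± STD, n = 2, Student's t test.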

With `C[C@@H]1C[C@H]2[C@@H]3CCC4=CC(=O)C=C[C@]4(C)[C@@]3(F)[C@@H](O)C[C@]2(C)[C@@]1(O)C(=O)CO` [Dexamethasone, reference compound], the CC50 in series [1] is more than 50 µM.

On to `COc1cc(/C=C/C(=O)c2ccccc2O)cc(OC)c1OC` [Compound 2, 2′-hydroxy-3,4,5-trimethoxychalcone], for which the IC50 in series [2] (BV-2 cells, LPS 1 µg/ml, 24 h, regression of min. 5 concentrations below 40 µM, n = 4) was determined as 2.2 µM.

Consider `CC(=N)NCCCC[C@H](N)C(=O)O` [L-NIL, L-N6-(1-iminoethyl)lysine, reference compound], for which, in series [2] (Mus musculus, BV-2, 24 h), the IC50 came out at 3.1 µM.

As to `COc1cc(/C=C/C(=O)c2ccc(OC)c(OC)c2O)cc(OC)c1OC` [Compound 1, 2′-hydroxy-3,4,5,3′,4′-pentamethoxychalcone], the “NO inhibition / anti-inflammatory effect (in words)” value in series [2] (BV-2 cells, LPS 1 µg/ml) was “complete inhibition of NO”. The same molecule gave a CC50 in series [1] (BV-2 microglial cells) of 18.3 µM. The iNOS protein expression entry in series [3] was “reducing iNOS protein expression; also recorded: reduction of iNOS protein”. In series [4], the “IL-1α production and release” value is recorded as “attenuated”; the “IL-6 production and release” value was “attenuated”; the “IL-10 production and release” value is recorded as “attenuated”.
